Results: the array DNA melting data of Ke et al. (doi:10.1101/2024.01.08.574731)

Tests used:
[1] = folding enthalpy; higher = less favourable; fluorescence melt of hairpins on a sequencing array, two-state fit; settings: sodium 0.088 M
Method in brief: (§1)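 On a sequenced MiSeq flow cell, library hairpins with annealed Cy3 and quencher oligos were imaged for Cy3 fluorescence in 2.5 °C steps up to 60 °C, in 50 mM Na-HEPES pH 8.0, 25 mM NaCl. Normalisation used pre-quench Cy3 and control constructs. Bootstrapped two-state fits gave melting temperature and folding enthalpy, combined by inverse variance across four replicates and with fitted temperatures raised by 9.35 °C to match UV melts.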

[2] = melting temperature; fluorescence melt of hairpins on a sequencing array, two-state fit, raised by 9.35 °C to match UV melts; settings: sodium 0.088 M
Method in brief: as §1

GGTCCGGGAAACCGGGCC ((.((((....)))).))
folding enthalpy [1]: -32.5 kcal/mol | Tm [2]: 68 °C

GTGATAGGAAACTATCAC (((((((....)))))))
folding enthalpy [1]: -42.8 kcal/mol | Tm [2]: 56.1 °C

GCCGACGAAAGTCTCGGC ((((((....)))..)))
folding enthalpy [1]: -37.1 kcal/mol | Tm [2]: 52 °C

GCTGTCCCGAAAGGGAGC (((..(((....))))))
folding enthalpy [1]: -11 kcal/mol | Tm [2]: 41.5 °C

GCTTATGCGAAAGCAAGC (((..(((....))))))
folding enthalpy [1]: -16.6 kcal/mol | Tm [2]: 42.4 °C

GCTATGCGAAAGCCCAGC (((..((....))..)))
folding enthalpy [1]: -11.6 kcal/mol | Tm [2]: 29 °C

GCTAGGCGAAAGCGGAGC (((..((....))..)))
folding enthalpy [1]: -20.1 kcal/mol | Tm [2]: 42.4 °C

GATCATAGTAATGATC ((((((....))))))
folding enthalpy [1]: -37.2 kcal/mol | Tm [2]: 47.3 °C

GTCCCAGCGAAAGCTGAC (((..(((....))))))
folding enthalpy [1]: -8.81 kcal/mol | Tm [2]: 22.4 °C

GTGACGGAAACGTCAC ((((((....))))))
folding enthalpy [1]: -32.9 kcal/mol | Tm [2]: 68.7 °C

GAAAGTGGAAACACTTCC (.(((((....))))).)
folding enthalpy [1]: -16.6 kcal/mol | Tm [2]: 33.7 °C

GTGTTTTCGAAAGAACAC (((..(((....))))))
folding enthalpy [1]: -32.9 kcal/mol | Tm [2]: 38.3 °C

GACACAGGAAACTGTGTC (((((((....)))))))
folding enthalpy [1]: -47.9 kcal/mol | Tm [2]: 62.5 °C

GTCACAACGAAAGTTGAC (((..(((....))))))
folding enthalpy [1]: -11.7 kcal/mol | Tm [2]: 33.2 °C

GATCCAGAGATGGATC ((((((....))))))
folding enthalpy [1]: -34.5 kcal/mol | Tm [2]: 52.3 °C

GAAAAGCGAAAGCTCTTC (((.(((....))).)))
folding enthalpy [1]: -15.4 kcal/mol | Tm [2]: 36.5 °C

GCGTGTGGACGC ((((....))))
folding enthalpy [1]: -13.9 kcal/mol | Tm [2]: 53.9 °C

GCTAACGAAAGTTCTAGC ((((((....)))..)))
folding enthalpy [1]: -11.4 kcal/mol | Tm [2]: 28.8 °C

GACAGCGAAAGCTACGTC ((((((....)))..)))
folding enthalpy [1]: -13.8 kcal/mol | Tm [2]: 39.8 °C

GCTTCTACGAAAGTAAGC (((..(((....))))))
folding enthalpy [1]: -14 kcal/mol | Tm [2]: 33.1 °C

GCTACAGGAAACTGCAGC (((.(((....))).)))
folding enthalpy [1]: -28.3 kcal/mol | Tm [2]: 44.5 °C

GGTATGGGAAACCATGCC ((.((((....)))).))
folding enthalpy [1]: -37.4 kcal/mol | Tm [2]: 51.3 °C

GATCGAACCTCGATC ((((((...))))))
folding enthalpy [1]: -34.4 kcal/mol | Tm [2]: 50.7 °C

GTGCTTTCGAAAGAACAC (((..(((....))))))
folding enthalpy [1]: -19.8 kcal/mol | Tm [2]: 36.7 °C

GCAGTGGGAAACTACTGC (((((.(....).)))))
folding enthalpy [1]: -37.9 kcal/mol | Tm [2]: 54.2 °C

GAATGGGAAACCATTC ((((((....))))))
folding enthalpy [1]: -37.9 kcal/mol | Tm [2]: 51.7 °C

GTCATATCGAAAGATGAC (((..(((....))))))
folding enthalpy [1]: -26.1 kcal/mol | Tm [2]: 37.1 °C

GAACCGCGAAAGCGTTC (((.(((....))))))
folding enthalpy [1]: -14.2 kcal/mol | Tm [2]: 44 °C

GCACATGGAAACATATGC (((.(((....))).)))
folding enthalpy [1]: -26 kcal/mol | Tm [2]: 36 °C

GAGAACGGAAACGTTCTC (((((((....)))))))
folding enthalpy [1]: -41.8 kcal/mol | Tm [2]: 64.7 °C

GCTTTGCGAAAGCATTGC ((..(((....)))..))
folding enthalpy [1]: -19.3 kcal/mol | Tm [2]: 40.9 °C

GATCACATAGGTGATC ((((((....))))))
folding enthalpy [1]: -39.1 kcal/mol | Tm [2]: 55.8 °C

GCTATCGAAAGATGTAGC ((((((....)))..)))
folding enthalpy [1]: -28.9 kcal/mol | Tm [2]: 36.9 °C

GGTTGTCGAAAGACGACC (((.(((....))).)))
folding enthalpy [1]: -39.9 kcal/mol | Tm [2]: 58.8 °C

GTTGACGGAAACGTTAGC (.(.(((....))).).)
folding enthalpy [1]: -7.85 kcal/mol | Tm [2]: 29.9 °C

GGATAGCGAAAGCTTCC (((.(((....))))))
folding enthalpy [1]: -19 kcal/mol | Tm [2]: 48.1 °C

CGCACGGAAACGTATGCG ((((((....)))..)))
folding enthalpy [1]: -35.9 kcal/mol | Tm [2]: 46.7 °C

GCATAGTCGAAAGACTGC (((..(((....))))))
folding enthalpy [1]: -15.2 kcal/mol | Tm [2]: 43.1 °C

GATCAAGTCTTTGATC ((((((....))))))
folding enthalpy [1]: -43.8 kcal/mol | Tm [2]: 48.9 °C

GTGATACGAAAGTAGCAC (((.(((....))).)))
folding enthalpy [1]: -48.7 kcal/mol | Tm [2]: 58.6 °C

GCAGGCGAAAGCCTGTGC ((((((....)))..)))
folding enthalpy [1]: -14.2 kcal/mol | Tm [2]: 68.2 °C

GTGGCGGGAAACCGTCGC (.(.(((....))).).)
folding enthalpy [1]: -24.9 kcal/mol | Tm [2]: 50.5 °C

GATCTGCCCACAGATC ((((((....))))))
folding enthalpy [1]: -37 kcal/mol | Tm [2]: 52.4 °C

GATCGCGAAAGCGCGATC ((((((....)))..)))
folding enthalpy [1]: -30.8 kcal/mol | Tm [2]: 64.1 °C

GATCCCTCGCGGGATC ((((((....))))))
folding enthalpy [1]: -39.1 kcal/mol | Tm [2]: 59.6 °C

GGGGCTACGAAAGTACCC (((..(((....))))))
folding enthalpy [1]: -22.1 kcal/mol | Tm [2]: 48 °C

GACGTAGGAAACTACGTC (((((((....)))))))
folding enthalpy [1]: -44 kcal/mol | Tm [2]: 63.3 °C

GAAAGACGAAAGTCGTTC (((.(((....))).)))
folding enthalpy [1]: -15.1 kcal/mol | Tm [2]: 46 °C

GACGGCGAAAGCCTGTC ((((((....))).)))
folding enthalpy [1]: -15.6 kcal/mol | Tm [2]: 58.6 °C

GAGACGCCGAAAGGCCTC (((..(((....))))))
folding enthalpy [1]: -8.48 kcal/mol | Tm [2]: 30.6 °C

CGCGCGGAAACGCCTGCG ((((((....)))..)))
folding enthalpy [1]: -17.2 kcal/mol | Tm [2]: 46.8 °C

GATGACGAAAGTCGTATC ((((((....)))..)))
folding enthalpy [1]: -12.1 kcal/mol | Tm [2]: 36 °C

GGCACTGGAAACAGTACC ((.((((....)))).))
folding enthalpy [1]: -33 kcal/mol | Tm [2]: 43 °C

GGTCTAGGAAACTAGACC (((((((....)))))))
folding enthalpy [1]: -47.7 kcal/mol | Tm [2]: 60.5 °C

GTCAGGGGAAACCCTGGC (.(((((....))))).)
folding enthalpy [1]: -27.7 kcal/mol | Tm [2]: 53.6 °C

GACTACGAAAGTAGGTC ((((((....))).)))
folding enthalpy [1]: -17.5 kcal/mol | Tm [2]: 48.7 °C

GCACCCGAAAGGGCTGC ((((((....))).)))
folding enthalpy [1]: -31.4 kcal/mol | Tm [2]: 55.2 °C

GCGATGCGAAAGCGCCGC (((..((....))..)))
folding enthalpy [1]: -30.5 kcal/mol | Tm [2]: 62.1 °C

GCTATGGGAAACCATAGC (((((((....)))))))
folding enthalpy [1]: -40.7 kcal/mol | Tm [2]: 61.4 °C

GATCCAAAACTGGATC ((((((....))))))
folding enthalpy [1]: -31.6 kcal/mol | Tm [2]: 45.6 °C

GCGAACGATCGC ((((....))))
folding enthalpy [1]: -21.1 kcal/mol | Tm [2]: 41.1 °C

GCATGCGGAAACGTATGC ((((.((....)).))))
folding enthalpy [1]: -41.4 kcal/mol | Tm [2]: 56.1 °C

GCAGACGAAAGTCGATGC ((((((....)))..)))
folding enthalpy [1]: -17.6 kcal/mol | Tm [2]: 45.4 °C

GCATCTGGAAACAGGTGC (((.(((....))).)))
folding enthalpy [1]: -40.5 kcal/mol | Tm [2]: 52.2 °C

CGATTCGGAAACGATTCG (((.(((....))).)))
folding enthalpy [1]: -33.2 kcal/mol | Tm [2]: 45.8 °C

GCACCGCGAAAGCAATGC (((..((....))..)))
folding enthalpy [1]: -8.2 kcal/mol | Tm [2]: 27.3 °C

GATCGATAGGTCGATC ((((((....))))))
folding enthalpy [1]: -42.2 kcal/mol | Tm [2]: 53 °C

GGATCCGAAAGGACCTCC ((((((....)))..)))
folding enthalpy [1]: -15.5 kcal/mol | Tm [2]: 47.2 °C

GCATCAGGAAACTGATAC (.(((((....))))).)
folding enthalpy [1]: -18.7 kcal/mol | Tm [2]: 34.2 °C

GTCGCCGAAAGGCACGAC ((((((....)))..)))
folding enthalpy [1]: -15.6 kcal/mol | Tm [2]: 48.4 °C

GGAACCTCGAAAGAGTCC (((..(((....))))))
folding enthalpy [1]: -11.3 kcal/mol | Tm [2]: 27 °C

GATCACACTGGTGATC ((((((....))))))
folding enthalpy [1]: -36.1 kcal/mol | Tm [2]: 56.4 °C

GCAGAGCGAAAGCTTAGC ((..(((....)))..))
folding enthalpy [1]: -17.5 kcal/mol | Tm [2]: 41.7 °C

GTTGAGGGAAACTTCGAC ((.((.(....).)).))
folding enthalpy [1]: -20.3 kcal/mol | Tm [2]: 31.5 °C

GATCCCCGAAAGGGAATC (((.(((....))).)))
folding enthalpy [1]: -21.8 kcal/mol | Tm [2]: 44.9 °C

GATCGTCGTAACGATC ((((((....))))))
folding enthalpy [1]: -48.4 kcal/mol | Tm [2]: 57.1 °C

GATCCTCCCCAGGATC ((((((....))))))
folding enthalpy [1]: -43.7 kcal/mol | Tm [2]: 50.4 °C

GGTTTCGAAAGAACGACC ((((((....)))..)))
folding enthalpy [1]: -14.4 kcal/mol | Tm [2]: 29.6 °C

GTTGCAGGAAACTGCAAC (((((((....)))))))
folding enthalpy [1]: -39.6 kcal/mol | Tm [2]: 68 °C

GGTTGGGGAAACCCAACC (((((((....)))))))
folding enthalpy [1]: -36.8 kcal/mol | Tm [2]: 66.4 °C

GGTCGGGGAAACCCGGTC (..((((....))))..)
folding enthalpy [1]: -14.8 kcal/mol | Tm [2]: 45.5 °C

GCATTACGAAAGTATGC (((.(((....))))))
folding enthalpy [1]: -26.9 kcal/mol | Tm [2]: 48.7 °C

GCTCTCGAAAGAGTAAGC ((((((....)))..)))
folding enthalpy [1]: -22.6 kcal/mol | Tm [2]: 39.7 °C

GGTCTCGAAAGAGCAACC ((((((....)))..)))
folding enthalpy [1]: -14.2 kcal/mol | Tm [2]: 34.5 °C

GTTTGCACGAAAGTGAAC (((..(((....))))))
folding enthalpy [1]: -13.9 kcal/mol | Tm [2]: 31.2 °C

GGTCAAACGAAAGTTACC (((..(((....))))))
folding enthalpy [1]: -15.1 kcal/mol | Tm [2]: 30.3 °C

GTACGCGAAAGCGCATAC ((((((....)))..)))
folding enthalpy [1]: -5.57 kcal/mol | Tm [2]: 22.5 °C

GATGCAGAAATGCATC ((((((....))))))
folding enthalpy [1]: -36.7 kcal/mol | Tm [2]: 58.7 °C

GGTTCTGGAAACAGAATC (.(((((....))))).)
folding enthalpy [1]: -34.2 kcal/mol | Tm [2]: 45 °C

GTCCCCGAAAGGGTGGAC ((((((....)))..)))
folding enthalpy [1]: -14.8 kcal/mol | Tm [2]: 48.9 °C

GTGCAGCGAAAGCTCAC (((.(((....))))))
folding enthalpy [1]: -27 kcal/mol | Tm [2]: 50.8 °C

GCGTGGCGAAAGCTAGGC ((.(.((....)).).))
folding enthalpy [1]: -20.4 kcal/mol | Tm [2]: 52 °C
